Laboratory results: paper PMC3880621 (Journal of medicinal chemistry, 2013)
pIC50: −log10 of the molar value.

How the values were obtained:
HUVECs = test: MTT cell viability assay, HUVECs; type: cell-based, human; settings: 48 h, 25-100 μM, n = 1
Summary of the method: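 HUVECs kept in endothelial growth medium at 37°C, 5% CO2, 80% humidity. Seeded at 8,000–10,000 per well, grown overnight, then treated 48 h across a concentration range (prodrugs 0–200 μM). MTT (2 mg/mL solution) added for 1 h at 37°C; medium removed, formazan dissolved in DMSO, absorbance read at 550 nm. One experiment, at least triplicate wells.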

Guinea pig serum = type: in vitro ADME; settings: pH 7.4, 37°C; for first-order rate constant k2 of loss of 241 nm peak: 2% guinea pig serum, second, slow process
Summary of the method: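 Test compound added from a 1000× DMSO stock to 50 μM DTPA in Ca/Mg-free DPBS, pH 7.4, with 2% guinea pig serum at 37°C; blank was buffer plus serum. UV spectra taken every second for 600 s, then every 60–120 s; total scan 2500 s to 62 h. Rate constants from fitting A = ΔAe^(−kt) + A∞.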

[1] = type: physicochemical; settings: for rate of decomposition of NONO-salicylate derivatives: spontaneous, pH not printed at the place
Stomach ulcerogenicity = type: in vivo, Sprague-Dawley rats; settings: rats; for ulcer index: 1.38 mmol/kg p.o., 6 h post-administration; for ulcerogenicity compared to control: 1.38 mmol/kg
Summary of the method: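 Sprague-Dawley rats fasted 24 h with water available, then dosed orally at 1.38 mmol/kg suspended in 1.2 mL 1% methylcellulose; controls received vehicle. Killed by CO2 at 6 h; stomachs removed onto ice and lesions inspected under a magnifier, scored by size. Ulcer index = summed ulcer length per stomach, averaged over the animals in the group.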

GAPDH = GAPDH (Homo sapiens, UniProt P04406); test: GAPDH activity in A549 cells; type: cell-based; settings: 100 μM, 1 h
Summary of the method: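 A549 cells, seeded at 30,000 per well and grown overnight, exposed to test compound at 100 μM for 1 h at 37°C. Cells lysed in kit lysis buffer for 20 min at 4°C. Lysate mixed with kit mastermix; fluorescence read at 570 nm with excitation at 540 nm. Triplicate; mean ± SD; one-way ANOVA versus untreated control.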

COX-2 = test: PGE2 levels in A549 cells; type: cell-based, human; settings: 25 and 50 μM, 24 h
Summary of the method: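 A549 cells grown in RPMI 1640 with 10% FBS and penicillin/streptomycin. Seeded at 50,000 per well, grown 12 h, then given test compound at 25 or 50 μM (0.1% DMSO) for 24 h at 37°C. Supernatant PGE2 measured by competitive EIA (AChE tracer plus monoclonal antibody, overnight at 4°C), developed with Ellman's reagent, absorbance at […]. Triplicate.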

[2] = tested on: isolated murine ventricular myocytes; type: cell-based, mouse; settings: 500 μM
[3] = Fetal bovine serum induced hydrolysis, followed spectrophotometrically; type: in vitro ADME; settings: pH 7.4, 37°C, n = 1
[4] = tested on: various cancer cells lines; settings: read-out: IC50 (cytotoxicity); cited from earlier work
[5] = pH 7.4, PBS with 50 μM DTPA, 37°C

GAPDH, sequence (P04406 whole entry): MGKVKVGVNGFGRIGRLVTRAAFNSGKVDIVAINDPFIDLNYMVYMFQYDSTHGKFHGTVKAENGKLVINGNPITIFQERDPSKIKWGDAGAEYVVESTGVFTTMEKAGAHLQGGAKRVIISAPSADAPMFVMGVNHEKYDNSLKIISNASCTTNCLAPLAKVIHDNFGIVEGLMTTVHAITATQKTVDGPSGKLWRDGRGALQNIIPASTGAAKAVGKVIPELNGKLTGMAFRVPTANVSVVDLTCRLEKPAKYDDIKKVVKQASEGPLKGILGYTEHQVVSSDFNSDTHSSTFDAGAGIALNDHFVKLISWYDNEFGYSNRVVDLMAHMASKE

Row | SMILES | effect on viability of HUVECs (HUVECs) | first-order rate constant k2 of loss of 241 nm peak (Guinea pig serum) | first-order rate constant of decomposition at 241 nm [1, 5] | ulcer index (Stomach ulcerogenicity) | ulcerogenicity compared to control (Stomach ulcerogenicity) | rate of decomposition of NONO-salicylate derivatives [1] | rate constant of hydrolysis/decomposition at pH 10 ([1]; pH 10, 37°C) | also measured
1 | CCN(CC)/[N+]([O-])=N/OCOC(=O)c1ccccc1OC(C)=O [DEA/NO-aspirin, O^2-(Acetylsalicyloyloxymethyl)-1-(N,N-diethylamino)-diazen-1-ium-1,2-diolate] | no effect on viability up to 100 μM | (1.1 ± 0.6) × 10^−3 s^−1 | 5.3e-06 s⁻¹ | 0 | not significantly increased compared to control |  |  | rate constant of initial growth near 250 nm (production of DEA/NO) ([1]; pH 10, 37°C): (4.5 ± 0.6) × 10^−5 s^−1
2 | CCN(CC)/[N+]([O-])=N/OCOC(=O)c1ccccc1O [DEA/NO-salicylate, O^2-(2-hydroxybenzoyloxymethyl)-1-(N,N-diethylamino)-diazen-1-ium-1,2-diolate] |  |  |  |  |  | 3.1e-05 s⁻¹ |  | 
3 | CC(C)N/[N+]([O-])=N/[O-].[Na+] [IPA/NO, sodium 1-(N-isopropylamino)diazen-1-ium-1,2-diolate, reference compound] |  |  |  |  |  |  | 4.1 × 10^−4 s^−1 | 
4 | CC(=O)Oc1ccccc1C(=O)OCO/N=[N+](\[O-])NC(C)C [IPA/NO-aspirin, O^2-(Acetylsalicyloyloxymethyl)-1-(N-isopropylamino)-diazen-1-ium-1,2-diolate] | no effect on viability up to 100 μM | (6.5 ± 0.12) × 10^−4 s^−1 | (2.6 ± 0.2) × 10^−5 s^−1 |  | not significantly increased compared to control |  | (3.5 ± 0.8) × 10^−3 s^−1 | inhibition of GAPDH activity (GAPDH): highest; PGE2 levels (COX-2): decreased most significantly; change of time of half-relaxation from peak shortening ([2]; mean ± SEM): −17 ± 3%; increase in sarcomere shortening from control ([2]; n = 12, mean ± SEM): +201 ± 18%; rate constant of decomposition with FBS [3]: 2.7e-05 s⁻¹
5 | CC(C)N/[N+]([O-])=N/OCOC(=O)c1ccccc1O [IPA/NO-salicylate, O^2-(2-hydroxybenzoyloxymethyl)-1-(N-isopropylamino)-diazen-1-ium-1,2-diolate] |  |  |  |  |  | 7e-05 s⁻¹ |  | 
6 | CC(=O)Oc1ccccc1C(=O)O [aspirin, acetylsalicylic acid, reference compound] |  |  |  | 57.4 ± 3.1 |  |  | (1.6 ± 0.5) × 10^−4 s^−1 | rate of hydrolysis in the presence of guinea pig serum (Guinea pig serum; guinea pig serum): (4.7 ± 0.17) × 10^−4 s^−1; first-order rate constant of spontaneous hydrolysis at 295 nm [1, 5]: 9.8e-06 s⁻¹; pIC50 [4]: < 3.00
